Measured values reported in ChEMBL document CHEMBL2150909, “Imidazo[1,2-a]pyridines: orally active positive allosteric modulators of the metabotropic glutamate 2 receptor” (J Med Chem, 2012).
Calls of active or inactive are those of the source. No cut-off for these calls is given here.

How the values were obtained:
[1] = Drug uptake in Sprague-Dawley rat brain at 10 mg/kg, po after 1 hr; format: ADME, organism-based; parameters: dose 10 mg/kg, route oral; settings: read-out: Drug uptake
[2] = target: Metabotropic glutamate receptor 8 (Homo sapiens) (UniProt O00222); assay: Antagonist activity at human mGlu 8 expressed in HEK293 cells at 10 uM by Ca+2 assay; format: functional, cell-based
In short: (§1)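 Ca2+ assays on human mGlu1, mGlu3, mGlu5, mGlu7 or mGlu8 receptors, each expressed in HEK293 cells; compound tested at 10 μM for agonist and antagonist activity.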

[3] = test system: Rattus norvegicus; assay: Effect on sleep-wake cycle in Sprague-Dawley rat EEG model assessed as suppression of REM sleep at 10 mg/kg, po measured up to 2 hrs relative to control; format: functional
In short: (§2)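 Male Sprague-Dawley rats (250–300 g) implanted with EEG/EMG/EOG electrodes, 12 h light/dark cycle, n = 8 per group. Baseline 20 h recording after oral saline, then 20 h after oral 10 mg/kg or vehicle (20% CD + 2H2T). 2 s epochs scored into AW, PW, preREM, REM, lSWS, dSWS and averaged per 30 min. Latencies and transitions analysed; Wilcoxon−Mann−Whitney test vs vehicle.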

[4] = test system: Rattus norvegicus; assay: Effect on sleep-wake cycle in Sprague-Dawley rat EEG model assessed as change in light sleep at 10 mg/kg, po measured up to 20 hrs relative to control; format: functional, organism-based; parameters: dose 10 mg/kg; in short: as §2
[5] = test system: Rattus norvegicus; assay: Effect on sleep-wake cycle in Sprague-Dawley rat EEG model assessed as change in transition from sleep states toward waking at 10 mg/kg, po measured up to 20 hrs relative to control; format: functional, organism-based; parameters: dose 10 mg/kg; in short: as §2
[6] = target: Metabotropic glutamate receptor 3 (Homo sapiens) (UniProt Q14832); assay: Antagonist activity at human mGlu 3 expressed in HEK293 cells at 10 uM by Ca+2 assay; format: functional, cell-based; in short: as §1
[7] = target: Metabotropic glutamate receptor 3 (Homo sapiens) (UniProt Q14832); assay: Agonist activity at human mGlu 3 expressed in HEK293 cells at 10 uM by Ca+2 assay; format: functional, cell-based; in short: as §1
[8] = test system: Rattus norvegicus; assay: Effect on sleep-wake cycle in Sprague-Dawley rat EEG model assessed as effect on different vigilance states at 10 mg/kg, po measured up to 20 hrs relative to control; format: functional, organism-based; parameters: dose 10 mg/kg; in short: as §2
[9] = Cmax in Sprague-Dawley rat at 10 mg/kg, po; format: ADME, organism-based; parameters: dose 10 mg/kg, route oral; settings: in vivo
In short: (§3)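 Male Sprague-Dawley rats given 10 mg/kg orally and/or 1.25 mg/kg intravenously; compound formulated in 20% HP-β-CD at pH 4. Cmax, tmax, AUC0−inf, t1/2, clearance and oral bioavailability F derived from plasma levels; geometric mean of at least two runs ± SEM.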

[10] = Ratio of drug level in brain to plasma of Sprague-Dawley rat at 10 mg/kg, po after 1 hr; format: ADME, organism-based; parameters: dose 10 mg/kg, route oral; settings: read-out: BPR
In short: (§4)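 Oral dosing of Sprague−Dawley rats at 10 mg/kg, compound in 20% HP-β-CD at pH 4. Brain (ng/g) and plasma (ng/mL) concentrations sampled at the indicated time; brain-to-plasma ratio calculated. Geometric mean of at least two runs ± SEM.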

[11] = test system: Rattus norvegicus; assay: Effect on sleep-wake cycle in Sprague-Dawley rat EEG model assessed as change in sleep variables at 10 mg/kg, po measured up to 20 hrs relative to control; format: functional, organism-based; parameters: dose 10 mg/kg; in short: as §2
[12] = Tmax in Sprague-Dawley rat at 10 mg/kg, po; format: ADME, organism-based; parameters: dose 10 mg/kg, route oral; settings: in vivo
In short: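 Rat pharmacokinetics in Sprague−Dawley rats: oral 10 mg/kg and intravenous 1.25 mg/kg, formulated in 20% HP-β-CD at pH 4. Plasma profiles used for Cmax, tmax, AUC0−inf and t1/2. Reported as geometric means of at least two runs ± SEM.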

[13] = test system: Rattus norvegicus; assay: Effect on sleep-wake cycle in Sprague-Dawley rat EEG model assessed as change in passive wake at 10 mg/kg, po measured up to 20 hrs relative to control; format: functional, organism-based; parameters: dose 10 mg/kg; in short: as §2
[14] = Plasma concentration in Sprague-Dawley rat at 10 mg/kg, po after 4 hrs; format: ADME, organism-based; parameters: dose 10 mg/kg, route oral; in short: as §4
[15] = Metabolic stability of human liver microsomes assessed as compound metabolized at 5 uM after 15 mins; format: ADME, Microsome; settings: read-out: Drug metabolism
In short: (§5)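 Test compound at 5 μM incubated 15 min with rat or human liver microsomes; read-out is percent of compound metabolized.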

[16] = test system: Rattus norvegicus; assay: Effect on sleep-wake cycle in Sprague-Dawley rat EEG model assessed as change in active wake at 10 mg/kg, po measured up to 20 hrs relative to control; format: functional, organism-based; parameters: dose 10 mg/kg; in short: as §2
[17] = target: T1, Metabotropic glutamate receptor 7 (Homo sapiens, UniProt Q14831); assay: Antagonist activity at human mGlu 7 expressed in HEK293 cells at 10 uM by Ca+2 assay; format: functional, cell-based; in short: as §1
[18] = target: Metabotropic glutamate receptor 1 (Homo sapiens) (UniProt Q13255); assay: Agonist activity at human mGlu 1 expressed in HEK293 cells at 10 uM by Ca+2 assay; format: functional, cell-based; in short: as §1
[19] = target: Metabotropic glutamate receptor 5 (Homo sapiens) (UniProt P41594); assay: Agonist activity at human mGlu 5 expressed in HEK293 cells at 10 uM by Ca+2 assay; format: functional, cell-based; in short: as §1
[20] = Half life in Sprague-Dawley rat at 10 mg/kg, po; format: ADME, organism-based; parameters: dose 10 mg/kg, route oral; settings: in vivo; in short: as §3
[21] = target: Metabotropic glutamate receptor 6 (Rattus norvegicus) (UniProt P35349); assay: Agonist activity at rat mGlu 6 expressed in CHO cells assessed as [35S]GTPgammaS binding by liquid scintillation counting; format: functional, cell-based
In short: (§6)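 [35S]GTPγS functional assays on human mGlu4 or rat mGlu6 receptors expressed in L929 or CHO cells; agonist and antagonist modes tested at 10 μM.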

[22] = target: Metabotropic glutamate receptor 4 (Homo sapiens) (UniProt Q14833); assay: Antagonist activity at human mGlu 4 expressed in L929 cells assessed inhibition of [35S]GTPgammaS binding by liquid scintillation counting; format: functional, cell-based; in short: as §6
[23] = Ratio of drug level in brain to plasma of Sprague-Dawley rat at 10 mg/kg, po after 2 hrs; format: ADME, organism-based; parameters: dose 10 mg/kg, route oral; settings: read-out: BPR; in short: as §4
[24] = target: Metabotropic glutamate receptor 4 (Homo sapiens) (UniProt Q14833); assay: Agonist activity at human mGlu 4 expressed in L929 cells assessed as [35S]GTPgammaS binding by liquid scintillation counting; format: functional, cell-based; in short: as §6
[25] = target: Metabotropic glutamate receptor 1 (Homo sapiens) (UniProt Q13255); assay: Antagonist activity at human mGlu 1 expressed in HEK293 cells at 10 uM by Ca+2 assay; format: functional, cell-based; in short: as §1
[26] = test system: Rattus norvegicus; assay: Effect on sleep-wake cycle in Sprague-Dawley rat EEG model assessed as change in deep sleep at 10 mg/kg, po measured up to 20 hrs relative to control; format: functional, organism-based; parameters: dose 10 mg/kg; in short: as §2
[27] = target: Metabotropic glutamate receptor 6 (Rattus norvegicus) (UniProt P35349); assay: Antagonist activity at rat mGlu 6 expressed in CHO cells assessed as inhibition of [35S]GTPgammaS binding by liquid scintillation counting; format: functional, cell-based; in short: as §6
[28] = target: T1, Metabotropic glutamate receptor 7; assay: Agonist activity at human mGlu 7 expressed in HEK293 cells at 10 uM by Ca+2 assay; format: functional, cell-based; in short: as §1
[29] = Drug uptake in Sprague-Dawley rat brain at 10 mg/kg, po after 2 hrs; format: ADME, organism-based; parameters: dose 10 mg/kg, route oral; settings: read-out: Drug uptake
[30] = Metabolic stability of Sprague-Dawley rat liver microsomes assessed as compound metabolized at 5 uM after 15 mins; format: ADME, Microsome; settings: read-out: Drug metabolism; in short: as §5
[31] = test system: Rattus norvegicus; assay: Effect on sleep-wake cycle in Sprague-Dawley rat EEG model assessed as increase in REM sleep onset latency at 10 mg/kg, po measured up to 2 hrs relative to control; format: functional, organism-based; parameters: dose 10 mg/kg; in short: as §2
[32] = Plasma concentration in Sprague-Dawley rat at 10 mg/kg, po after 2 hrs; format: ADME, organism-based; parameters: dose 10 mg/kg, route oral
[33] = test system: Rattus norvegicus; assay: Effect on sleep-wake cycle in Sprague-Dawley rat EEG model assessed as change in intermediate state at 10 mg/kg, po measured up to 20 hrs relative to control; format: functional, organism-based; parameters: dose 10 mg/kg; in short: as §2
[34] = Plasma concentration in Sprague-Dawley rat at 10 mg/kg, po after 1 hr; format: ADME, organism-based; parameters: dose 10 mg/kg, route oral
[35] = target: Metabotropic glutamate receptor 5 (Homo sapiens) (UniProt P41594); assay: Antagonist activity at human mGlu 5 expressed in HEK293 cells at 10 uM by Ca+2 assay; format: functional, cell-based; in short: as §1
[36] = AUC (0 to infinity) in Sprague-Dawley rat at 10 mg/kg, po; format: ADME, organism-based; parameters: time infinity, dose 10 mg/kg, route oral; settings: plasma; in short: as §3
[37] = Ratio of drug level in brain to plasma of Sprague-Dawley rat at 10 mg/kg, po after 4 hrs; format: ADME, organism-based; parameters: dose 10 mg/kg, route oral; settings: brain and plasma, read-out: BPR; in short: as §4
[38] = target: Metabotropic glutamate receptor 2 (Homo sapiens, UniProt Q14416); assay: Agonist activity at human mGlu 2 expressed in CHO cells by PAM assay relative to glutamate; format: functional, cell-based
In short: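 The assay measured [35S]GTPγS binding to membranes from CHO cells expressing human mGluR2. Cells were butyrate-stimulated (5 mM, 24 h) before membranes were prepared. Membranes were preincubated for 30 min at 30 °C in HEPES pH 7.4 buffer (NaCl, MgCl2, 50 μM GDP) with compound (0.3 nM–50 μM, 11 concentrations) plus EC25 glutamate. [35S]GTPγS (0.1 nM final) was then added for 30 min at 30 °C. Bound label was collected by filtration and counted. Runs were done at least in triplicate with duplicate points, and a four-parameter logistic fit gave the values.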

[39] = target: Metabotropic glutamate receptor 8 (Homo sapiens) (UniProt O00222); assay: Agonist activity at human mGlu 8 expressed in HEK293 cells at 10 uM by Ca+2 assay; format: functional, cell-based; in short: as §1
[40] = Drug uptake in Sprague-Dawley rat brain at 10 mg/kg, po after 4 hrs; format: ADME, organism-based; parameters: dose 10 mg/kg, route oral; settings: read-out: Drug uptake

Metabotropic glutamate receptor 5 (Homo sapiens), sequence (P41594 21-1212 limits assumed): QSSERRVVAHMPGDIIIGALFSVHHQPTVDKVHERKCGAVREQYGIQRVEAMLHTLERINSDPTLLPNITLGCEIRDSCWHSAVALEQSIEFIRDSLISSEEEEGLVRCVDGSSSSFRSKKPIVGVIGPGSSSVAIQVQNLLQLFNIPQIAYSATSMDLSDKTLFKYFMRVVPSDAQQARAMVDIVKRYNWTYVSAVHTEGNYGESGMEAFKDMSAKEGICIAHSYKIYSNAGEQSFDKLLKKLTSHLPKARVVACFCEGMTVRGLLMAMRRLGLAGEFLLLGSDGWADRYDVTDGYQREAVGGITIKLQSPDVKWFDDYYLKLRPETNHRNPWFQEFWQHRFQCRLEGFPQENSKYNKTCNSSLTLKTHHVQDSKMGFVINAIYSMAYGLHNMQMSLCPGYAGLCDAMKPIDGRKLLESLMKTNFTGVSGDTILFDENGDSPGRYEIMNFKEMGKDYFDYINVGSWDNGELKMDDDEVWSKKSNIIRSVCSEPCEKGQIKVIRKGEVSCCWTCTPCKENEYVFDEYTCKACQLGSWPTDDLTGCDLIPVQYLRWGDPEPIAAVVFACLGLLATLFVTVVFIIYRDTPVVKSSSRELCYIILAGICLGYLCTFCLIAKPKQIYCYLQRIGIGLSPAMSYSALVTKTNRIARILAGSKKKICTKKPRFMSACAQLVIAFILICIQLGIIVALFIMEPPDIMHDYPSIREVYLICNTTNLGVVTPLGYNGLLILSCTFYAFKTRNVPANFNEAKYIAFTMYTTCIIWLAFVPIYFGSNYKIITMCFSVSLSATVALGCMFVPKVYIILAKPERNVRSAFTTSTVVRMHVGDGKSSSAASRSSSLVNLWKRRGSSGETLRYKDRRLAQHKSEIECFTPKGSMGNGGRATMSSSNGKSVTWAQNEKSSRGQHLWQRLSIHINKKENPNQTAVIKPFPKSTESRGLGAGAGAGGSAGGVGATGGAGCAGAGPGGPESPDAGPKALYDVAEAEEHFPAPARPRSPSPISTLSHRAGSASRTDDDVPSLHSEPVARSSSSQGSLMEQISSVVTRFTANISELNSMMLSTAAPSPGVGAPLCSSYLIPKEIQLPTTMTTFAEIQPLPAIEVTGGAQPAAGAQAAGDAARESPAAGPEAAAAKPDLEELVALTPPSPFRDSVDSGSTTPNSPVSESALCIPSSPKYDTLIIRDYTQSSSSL
Metabotropic glutamate receptor 8 (Homo sapiens), sequence (O00222 whole entry): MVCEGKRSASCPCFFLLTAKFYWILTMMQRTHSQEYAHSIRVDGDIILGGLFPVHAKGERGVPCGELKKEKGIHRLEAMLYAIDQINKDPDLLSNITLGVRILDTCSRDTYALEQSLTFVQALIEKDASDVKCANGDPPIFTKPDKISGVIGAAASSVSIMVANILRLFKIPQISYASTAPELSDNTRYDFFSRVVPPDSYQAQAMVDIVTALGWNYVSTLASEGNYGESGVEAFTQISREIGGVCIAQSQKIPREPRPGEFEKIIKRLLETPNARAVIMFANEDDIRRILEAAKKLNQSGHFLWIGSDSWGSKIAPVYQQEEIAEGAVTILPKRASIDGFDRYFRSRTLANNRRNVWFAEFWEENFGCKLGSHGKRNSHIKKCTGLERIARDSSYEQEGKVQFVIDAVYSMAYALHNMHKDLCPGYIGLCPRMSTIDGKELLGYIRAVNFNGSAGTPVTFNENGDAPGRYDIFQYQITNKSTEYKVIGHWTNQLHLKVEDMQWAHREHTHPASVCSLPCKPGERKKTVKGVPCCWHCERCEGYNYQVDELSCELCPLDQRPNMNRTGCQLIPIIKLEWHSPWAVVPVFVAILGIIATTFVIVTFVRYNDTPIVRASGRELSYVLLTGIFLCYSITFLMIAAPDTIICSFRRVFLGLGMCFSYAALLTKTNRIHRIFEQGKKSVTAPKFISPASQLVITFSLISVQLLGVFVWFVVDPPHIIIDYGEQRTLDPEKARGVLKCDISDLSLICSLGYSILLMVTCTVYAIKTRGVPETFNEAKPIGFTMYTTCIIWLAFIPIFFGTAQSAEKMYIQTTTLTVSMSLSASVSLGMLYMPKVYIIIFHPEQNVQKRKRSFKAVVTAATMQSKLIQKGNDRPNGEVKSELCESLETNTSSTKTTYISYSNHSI
Metabotropic glutamate receptor 4 (Homo sapiens), sequence (Q14833 whole entry): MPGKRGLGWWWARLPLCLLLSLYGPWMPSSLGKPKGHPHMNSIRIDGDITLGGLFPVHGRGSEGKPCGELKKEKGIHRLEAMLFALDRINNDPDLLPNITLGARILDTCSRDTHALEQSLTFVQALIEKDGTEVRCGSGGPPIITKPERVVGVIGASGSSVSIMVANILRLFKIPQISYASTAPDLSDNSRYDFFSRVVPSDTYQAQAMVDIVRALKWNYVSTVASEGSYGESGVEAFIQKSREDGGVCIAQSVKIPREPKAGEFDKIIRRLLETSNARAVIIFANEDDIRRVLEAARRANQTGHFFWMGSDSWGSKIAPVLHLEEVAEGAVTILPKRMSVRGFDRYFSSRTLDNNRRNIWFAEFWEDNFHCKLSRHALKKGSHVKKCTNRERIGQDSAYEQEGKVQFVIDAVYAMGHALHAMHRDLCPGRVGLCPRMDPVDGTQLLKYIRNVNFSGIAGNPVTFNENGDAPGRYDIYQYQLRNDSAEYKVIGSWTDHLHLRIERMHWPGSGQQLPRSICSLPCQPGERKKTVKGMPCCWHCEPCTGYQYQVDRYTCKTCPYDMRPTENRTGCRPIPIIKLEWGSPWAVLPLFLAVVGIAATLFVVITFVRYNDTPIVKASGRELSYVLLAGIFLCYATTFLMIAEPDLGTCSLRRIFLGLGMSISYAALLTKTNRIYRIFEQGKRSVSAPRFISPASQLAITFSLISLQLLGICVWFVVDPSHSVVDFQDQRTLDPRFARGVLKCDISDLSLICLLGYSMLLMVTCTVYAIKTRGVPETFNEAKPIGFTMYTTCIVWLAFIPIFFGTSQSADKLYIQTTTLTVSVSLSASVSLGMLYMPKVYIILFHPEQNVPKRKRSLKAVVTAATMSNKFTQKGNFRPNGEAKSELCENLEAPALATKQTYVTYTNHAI
Metabotropic glutamate receptor 6 (Rattus norvegicus), sequence (P35349 whole entry): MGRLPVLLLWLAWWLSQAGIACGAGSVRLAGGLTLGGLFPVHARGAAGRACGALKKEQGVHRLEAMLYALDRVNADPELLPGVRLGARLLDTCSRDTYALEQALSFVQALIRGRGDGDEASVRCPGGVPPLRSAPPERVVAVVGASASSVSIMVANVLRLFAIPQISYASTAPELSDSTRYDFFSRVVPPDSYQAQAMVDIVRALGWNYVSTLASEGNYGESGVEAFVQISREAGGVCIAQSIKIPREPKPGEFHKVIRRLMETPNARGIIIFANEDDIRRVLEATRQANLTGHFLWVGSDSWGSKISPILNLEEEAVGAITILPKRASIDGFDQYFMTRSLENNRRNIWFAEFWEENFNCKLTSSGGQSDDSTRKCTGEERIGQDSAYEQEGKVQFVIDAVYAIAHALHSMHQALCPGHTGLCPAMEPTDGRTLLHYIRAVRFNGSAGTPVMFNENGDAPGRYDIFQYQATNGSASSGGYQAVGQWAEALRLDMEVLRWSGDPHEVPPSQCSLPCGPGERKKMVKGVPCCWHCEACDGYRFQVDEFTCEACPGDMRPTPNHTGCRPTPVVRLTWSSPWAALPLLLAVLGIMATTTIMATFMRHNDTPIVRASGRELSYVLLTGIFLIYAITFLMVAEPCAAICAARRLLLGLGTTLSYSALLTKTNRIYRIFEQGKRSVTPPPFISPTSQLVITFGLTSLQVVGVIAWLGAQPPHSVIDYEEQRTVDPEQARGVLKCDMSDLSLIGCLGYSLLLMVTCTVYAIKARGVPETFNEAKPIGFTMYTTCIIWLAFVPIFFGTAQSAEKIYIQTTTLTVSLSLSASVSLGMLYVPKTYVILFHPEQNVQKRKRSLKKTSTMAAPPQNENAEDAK
Metabotropic glutamate receptor 1 (Homo sapiens), sequence (Q13255 19-1194 limits assumed): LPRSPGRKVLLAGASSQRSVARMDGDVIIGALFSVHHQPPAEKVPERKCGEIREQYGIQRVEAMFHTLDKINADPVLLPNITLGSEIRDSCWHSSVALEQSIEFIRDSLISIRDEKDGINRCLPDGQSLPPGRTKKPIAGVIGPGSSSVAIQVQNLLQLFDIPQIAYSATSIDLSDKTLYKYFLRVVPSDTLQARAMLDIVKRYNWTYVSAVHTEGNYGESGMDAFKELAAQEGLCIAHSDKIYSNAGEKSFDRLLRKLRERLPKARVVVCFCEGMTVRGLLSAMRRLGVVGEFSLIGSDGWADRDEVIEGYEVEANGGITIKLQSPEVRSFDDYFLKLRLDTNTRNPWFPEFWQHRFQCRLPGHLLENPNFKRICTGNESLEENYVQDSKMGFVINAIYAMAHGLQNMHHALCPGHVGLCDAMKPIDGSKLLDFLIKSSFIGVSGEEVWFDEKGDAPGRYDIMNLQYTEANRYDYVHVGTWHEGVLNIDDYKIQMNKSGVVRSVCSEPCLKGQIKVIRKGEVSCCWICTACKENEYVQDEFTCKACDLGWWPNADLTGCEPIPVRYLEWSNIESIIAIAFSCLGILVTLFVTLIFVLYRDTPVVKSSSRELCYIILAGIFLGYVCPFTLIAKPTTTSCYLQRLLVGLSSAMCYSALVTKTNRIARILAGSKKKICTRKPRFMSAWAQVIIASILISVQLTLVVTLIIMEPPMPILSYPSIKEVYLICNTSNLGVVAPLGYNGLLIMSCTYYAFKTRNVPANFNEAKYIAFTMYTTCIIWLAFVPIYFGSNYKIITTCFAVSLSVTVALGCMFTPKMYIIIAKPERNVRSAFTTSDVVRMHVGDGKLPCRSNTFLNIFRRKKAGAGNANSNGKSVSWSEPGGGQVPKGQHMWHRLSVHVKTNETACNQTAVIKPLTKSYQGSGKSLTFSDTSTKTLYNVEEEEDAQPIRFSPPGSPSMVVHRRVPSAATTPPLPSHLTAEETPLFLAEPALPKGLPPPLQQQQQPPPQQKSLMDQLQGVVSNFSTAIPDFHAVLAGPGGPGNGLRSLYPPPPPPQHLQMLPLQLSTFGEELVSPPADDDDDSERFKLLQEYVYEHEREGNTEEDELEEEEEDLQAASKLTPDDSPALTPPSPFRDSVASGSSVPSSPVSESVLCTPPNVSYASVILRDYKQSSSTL

- concentration at 1 h [1]: 538 ng/g
- Activity [2]: inactive
- Activity [6]: inactive
- Activity [7]: inactive
- Cmax [9]: 534 ng/mL
- Kp at 1 h [10]: 1.3
- Tmax [12]: 48 min
- concentration at 4 h [14]: 168 ng/mL
- metabolised at 0.25 h, 5 µM [15]: 10%
- Activity [17]: inactive
- Activity [18]: inactive
- Activity [19]: inactive
- half-life [20]: 120 min
- Activity [21]: inactive
- Activity [22]: inactive
- Kp at 2 h [23]: 1.2
- Activity [24]: inactive
- Activity [25]: inactive
- Activity [27]: inactive
- Activity [28]: inactive
- concentration at 2 h [29]: 441 ng/g
- metabolised at 0.25 h, 5 µM [30]: 21%
- concentration at 2 h [32]: 364 ng/mL
- concentration at 1 h [34]: 414 ng/mL
- Activity [35]: inactive
- AUC(0-inf) [36]: 1980 ng·h/mL
- Kp at 4 h [37]: 0.8
- Emax [38]: 217%
- Activity [39]: inactive
- concentration at 4 h [40]: 126 ng/g
SMILES: FC(F)(F)Cc1cnc2c(Cl)c(-c3cc(Cl)c4[nH]ccc4c3)ccn12
- Activity [3]: 57%
- Activity [4]: inactive
- Activity [5]: inactive
- Activity [8]: inactive
- Activity [11]: inactive
- Activity [13]: inactive
- Activity [16]: inactive
- Activity [26]: inactive
- Activity [31]: Active
- Activity [33]: inactive
